Measured values pooled from the literature.
Lines come from different studies, so protocols differ. ≈ marks a conversion by molar mass, not a printed value.

SMILES	target or system	assay	test system	conditions	quantity	result
CCOC(=O)c1cc(-c2cccc(NC(=O)Nc3ccc(Cl)c(Cl)c3)c2)on1	Klebsiella pneumoniae	microbial growth, broth dilution	BAA1705	–	MIC	> 64 µg/mL
N#CCc1c[nH]c2ccccc12	Cryptosporidium parvum	parasite growth	HCT-8	24 h, intracellular	EC50	546 µM
O=C(N/N=C1\C(=O)N(Cc2ccccc2)c2ccc(Cl)cc21)c1cc2ccccc2[nH]1	Swiss-3T3	cell growth or viability	–	72 h	IC50	3.49 µM
COC(=O)c1cc(-c2cccc(NC(=S)Nc3cc(C(F)(F)F)cc(C(F)(F)F)c3)c2)on1	Klebsiella pneumoniae	microbial growth, broth dilution	BAA1705	–	MIC	> 64 µg/mL
Cc1ccc(CN2C(=O)/C(=N\NC(=O)c3cc4ccccc4[nH]3)c3ccccc32)cc1	HT-29	cell growth or viability	–	30 µM	inhibition	91.1%
CC(C)CCCCCCCCCCCCc1cc(O)cc(O)c1	Klebsiella pneumoniae	microbial growth	ATCC29665	–	IC50	> 200 µM
COC(=O)c1cc(-c2cccc(NC(=O)Nc3ccc(Cl)cc3Cl)c2)on1	Klebsiella pneumoniae	microbial growth, broth dilution	BAA1705	–	MIC	> 64 µg/mL
C=CC(c1ccc(-c2ccc(O)cc2)cc1)n1ccnc1 (centres unmarked)	Mycobacterium tuberculosis variant bovis BCG	microbial growth	BCG	–	MIC50	> 50 µM
O=C(N/N=C1\C(=O)N(Cc2ccccc2)c2ccccc21)c1cc2ccccc2[nH]1	HT-29	cell growth or viability	–	30 µM	inhibition	92.7%
COc1c2c(cc3c1OCO3)[C@]13C=C[C@H](OC)C[C@@H]1[N@](C2)C[C@H]3OC(=O)c1ccco1	HT-29	cell growth or viability, WST-1	–	–	IC50	> 10 µM
O=C(N/N=C1\C(=O)N(Cc2ccc(Cl)cc2)c2ccccc21)c1cc2ccccc2[nH]1	HT-29	cell growth or viability	–	–	IC50	2.64 µM
N#Cc1c[nH]c2ccccc12	Cryptosporidium parvum	parasite growth	HCT-8	24 h, intracellular	EC50	163 µM
C[C@H]1COc2c(N3CCN(C)CC3)c(F)cc3c(=O)c(C(=O)O)cn1c23	Klebsiella pneumoniae	microbial growth, broth dilution	BAA1705	–	MIC	64 µg/mL (≈ 177 µM)
Cc1cccc(-n2ncc(Cl)c(Cl)c2=O)c1	NCI-H1650	cell growth or viability, resazurin	–	96 h	IC50	1.24 µM
CC(C)CCCCCCCCCCCCCCc1cc(O)cc(O)c1	Klebsiella pneumoniae	microbial growth	ATCC29665	–	IC50	> 200 µM
COc1ccc(C=CC(=O)c2ccc(-c3ccccc3)cc2)cc1OC	Mycobacterium tuberculosis variant bovis BCG	microbial growth	BCG	7 days	MIC	100 µg/mL (≈ 290 µM)
COC(=O)c1cc(-c2cccc(NC(=O)Nc3ccc(Cl)c(C(F)(F)F)c3)c2)on1	Klebsiella pneumoniae	microbial growth, broth dilution	BAA1705	–	MIC	> 64 µg/mL
COc1ccc2c(c1)/C(=N/NC(=O)c1cc3ccccc3[nH]1)C(=O)N2Cc1ccccc1	HT-29	cell growth or viability	–	30 µM	inhibition	94%
CCC1(c2ccc(N)cc2)CCC(=O)NC1=O (centres unmarked)	A2780	cell growth or viability, CCK-8	–	48 h	IC50	> 50 µM
O=C(Nc1cccc(-c2cc(C(=O)O)no2)c1)Nc1ccc(Cl)c(Cl)c1	Klebsiella pneumoniae	microbial growth, broth dilution	BAA1705	–	MIC	> 64 µg/mL
N#Cc1ccc(CN2C(=O)/C(=N\NC(=O)c3cc4ccccc4[nH]3)c3ccccc32)cc1	HT-29	cell growth or viability	–	–	IC50	8.11 µM
COC(=O)c1cc(-c2cccc(NC(=O)Nc3ccc(C)c(Cl)c3)c2)on1	Klebsiella pneumoniae	microbial growth, broth dilution	BAA1705	–	MIC	> 64 µg/mL
CCC(CCCCCCCCCCc1cc(O)cc(O)c1)C(C)C (centres unmarked)	Klebsiella pneumoniae	microbial growth	ATCC29665	–	IC50	> 200 µM
